# Measured values reported in article PMC9588736 (Cell chemical biology, 2022).
# Read-outs that look alike come from different tables or passages of the source.
# Legend:
# KEAP1 [1] = target: T1, KEAP1 (Homo sapiens, UniProt Q14145); test: KEAP1-NRF2 displacement TR-FRET assay; format: binding
# Target sequence in this assay (Q14145 321-609): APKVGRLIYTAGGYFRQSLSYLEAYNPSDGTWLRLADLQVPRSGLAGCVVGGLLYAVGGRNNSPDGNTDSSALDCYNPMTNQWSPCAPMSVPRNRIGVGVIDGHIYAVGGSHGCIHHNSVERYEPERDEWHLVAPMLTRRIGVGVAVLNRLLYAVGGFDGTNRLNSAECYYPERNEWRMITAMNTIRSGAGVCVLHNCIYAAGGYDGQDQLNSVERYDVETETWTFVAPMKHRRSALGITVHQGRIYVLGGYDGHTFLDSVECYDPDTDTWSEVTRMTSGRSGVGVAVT
# BRD4 = BRD4 (Homo sapiens, UniProt O60885); test: Immunoblot of BRD4 degradation in MM.1S cells; format: cell-based; conditions: for cellular degradation of BRD4, linker library: 16 h
# Method in brief: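 MM.1S cells were treated with test compound for 16 h (24 h in the initial screen). For rescue, cells were pretreated 2 h with 10 μM KEAP1 inhibitor, 10 μM JQ1 or 1 μM MLN4924. Lysates in RIPA were BCA-normalised, run on 4–12% gels and blotted to PVDF with IRDye secondaries. BRD4 bands were quantified relative to β-actin. Two independent experiments.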
# KEAP1-BRD4BD2 = KEAP1-BRD4BD2 (Homo sapiens, UniProt O60885+Q14145); test: KEAP1-BRD4BD2 dimerization TR-FRET assay; format: biochemical
# Chain of KEAP1-BRD4BD2 (Q14145 321-609 limits assumed, other chains not shown): as the sequence (Q14145 321-609) above
# Method in brief: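 TR-FRET mix: 200 nM biotinylated human BRD4BD2, 200 nM Alexa Fluor 647-labelled human KEAP1 (residues 321–609, insect-cell expressed, SpyCatcher-labelled) and 2 nM Eu-streptavidin. Buffer was 50 mM Tris pH 8.0, 200 mM NaCl, 0.1% Pluronic F-68, 0.5% BSA and 1 mM TCEP; compound was titrated. After 15 min at room temperature, excitation was 337 nm and the 665/620 nm ratio was read over thirty 200-s cycles. Mean ± SD of ≥3 technical replicates; two independent experiments.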
# CRBN = CRBN (Homo sapiens, UniProt Q96SW2); test: Immunoblot of CRBN in MM.1S cells; format: cell-based
# Chain of CRBN (Q96SW2 whole entry): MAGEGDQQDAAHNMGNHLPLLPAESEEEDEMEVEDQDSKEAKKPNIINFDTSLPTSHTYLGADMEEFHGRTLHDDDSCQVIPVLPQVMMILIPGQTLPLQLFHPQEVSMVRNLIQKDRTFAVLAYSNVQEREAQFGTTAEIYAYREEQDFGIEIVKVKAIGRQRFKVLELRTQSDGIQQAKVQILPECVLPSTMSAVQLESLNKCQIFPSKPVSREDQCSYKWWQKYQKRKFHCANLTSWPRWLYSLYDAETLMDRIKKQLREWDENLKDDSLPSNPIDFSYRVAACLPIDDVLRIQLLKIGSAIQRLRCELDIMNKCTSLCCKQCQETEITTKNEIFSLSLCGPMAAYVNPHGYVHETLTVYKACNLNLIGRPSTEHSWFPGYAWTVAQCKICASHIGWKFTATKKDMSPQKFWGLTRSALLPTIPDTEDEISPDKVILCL
# OVCAR8 cells = test: Proteomics profiling of KEAP1-CRBN PROTACs; format: cell-based, human; conditions: legend: MM.1S cells, 5 h, 5 μM
# KEAP1 [2] = target: T1, KEAP1; test: Immunoblot of KEAP1 degradation in WT and CRBN−/− MM.1S cells; format: cell-based; conditions: for KEAP1 degradation in CRBN knockout cells: CRBN−/− MM.1S cells; for KEAP1 degradation in CRBN knockout cells / KEAP1 degradation in wildtype cells: 5 μM, 2-hour treatment; for KEAP1 degradation: MM.1S cells; for KEAP1 degradation in wildtype cells: wildtype MM.1S cells
# Target sequence in this assay (Q14145 whole entry): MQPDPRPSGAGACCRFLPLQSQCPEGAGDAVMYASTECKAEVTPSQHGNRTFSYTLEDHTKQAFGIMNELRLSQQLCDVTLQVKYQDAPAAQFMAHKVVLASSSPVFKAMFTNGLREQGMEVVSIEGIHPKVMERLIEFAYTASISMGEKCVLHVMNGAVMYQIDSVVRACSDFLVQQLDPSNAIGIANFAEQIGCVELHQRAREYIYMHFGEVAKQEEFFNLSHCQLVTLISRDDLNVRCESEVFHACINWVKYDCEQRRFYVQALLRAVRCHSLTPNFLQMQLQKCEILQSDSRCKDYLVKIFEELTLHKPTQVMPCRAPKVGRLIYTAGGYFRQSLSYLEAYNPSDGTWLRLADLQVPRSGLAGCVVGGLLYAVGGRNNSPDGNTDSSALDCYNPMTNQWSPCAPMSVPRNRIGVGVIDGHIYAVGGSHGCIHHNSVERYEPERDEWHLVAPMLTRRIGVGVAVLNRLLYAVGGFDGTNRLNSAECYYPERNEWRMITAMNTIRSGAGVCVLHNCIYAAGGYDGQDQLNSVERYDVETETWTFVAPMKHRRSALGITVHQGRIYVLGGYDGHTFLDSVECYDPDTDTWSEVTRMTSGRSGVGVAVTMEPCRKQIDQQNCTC
# MM.1S cells = test: Antiproliferation assay; format: cell-based; conditions: Homo sapiens, MM1.S, 72 h, read-out: anti-proliferative effect
# Method in brief: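 MM.1S cells (RPMI, 10% FBS, 1% Pen/Strep, 37°C, 5% CO2) seeded at 10000 cells/well and grown 12 h, then exposed to test compound for 72 h. Viability read by CellTiter-Glo luminescence. Dose-response curves fitted by non-linear regression. Mean ± SEM of three technical replicates; representative of two independent experiments.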
structure (smiles),measurement,setting,value
"COc1cc(C(CC(=O)O)c2ccc(C)c(CN3C[C@@H](C)Oc4cc(CCCCCCNC(=O)C[C@@H]5N=C(c6ccc(Cl)cc6)c6c(sc(C)c6C)-n6c(C)nnc65)ccc4S3(=O)=O)c2)cc2nnn(C)c12 (mixture of isomers) [DGY-06–177, 3-(3-(((R)-7-(6-(2-((S)-4-(4-chlorophenyl)-2,3,9-trimethyl-6H-thieno[3,2-f][1,2,4]triazolo[4,3-a][1,4]diazepin-6-yl)acetamido)hexyl)-4-methyl-1,1-dioxido-3,4-dihydro-2H-benzo[b][1,4,5]oxathiazepin-2-yl)methyl)-4-methylphenyl)-3-(7-methoxy-1-methyl-1H-benzo[d][1,2,3]triazol-5-yl)propanoic acid]",IC50,KEAP1 [1],145 nM
same,concentration at which hook effect is exhibited,"BRD4; MM.1S cells, 24 h",5 µM
same,concentration of maximal BRD4 degradation,"BRD4; MM.1S cells, 24 h",1 µM
same,concentration at which KEAP1-BRD4BD2 dimerization is promoted,KEAP1-BRD4BD2,approximately 100 nM
"COc1cc(C(CC(=O)O)c2ccc(C)c(CN(C)S(=O)(=O)c3ccc(OCCCCCCNC(=O)C[C@@H]4N=C(c5ccc(Cl)cc5)c5c(sc(C)c5C)-n5c(C)nnc54)cc3)c2)cc2nnn(C)c12 (stereo partly drawn) [DGY-05–089, 3-(3-(((4-((6-(2-((S)-4-(4-chlorophenyl)-2,3,9-trimethyl-6H-thieno[3,2-f][1,2,4]triazolo[4,3-a][1,4]diazepin-6-yl)acetamido)hexyl)oxy)-N-methylphenyl)sulfonamido)methyl)-4-methylphenyl)-3-(7-methoxy-1-methyl-1H-benzo[d][1,2,3]triazol-5-yl)propanoic acid]",IC50,"KEAP1 [1]; read-out: IC50, KEAP1-NRF2 TR-FRET displacement",147 nM
same,BRD4 degradation,"BRD4; MM.1S cells, 24 h",failed to degrade BRD4
same,KEAP1-BRD4BD2 ternary complex formation / dimerization,KEAP1-BRD4BD2,did not induce ternary complex formation
"COc1cc([C@H](CC(=O)O)c2ccc(C)c(CN3C[C@@H](C)Oc4cc(CCCCCCNC(=O)C[C@@H]5N=C(c6ccc(Cl)cc6)c6c(sc(C)c6C)-n6c(C)nnc65)ccc4S3(=O)=O)c2)cc2nnn(C)c12 [DGY-06–177-pk1, (R)-3-(3-(((R)-7-(6-(2-((S)-4-(4-chlorophenyl)-2,3,9-trimethyl-6H-thieno[3,2-f][1,2,4]triazolo[4,3-a][1,4]diazepin-6-yl)acetamido)hexyl)-4-methyl-1,1-dioxido-3,4-dihydro-2H-benzo[b][1,4,5]oxathiazepin-2-yl)methyl)-4-methylphenyl)-3-(7-methoxy-1-methyl-1H-benzo[d][1,2,3]triazol-5-yl)propanoic acid]",concentration at which KEAP1-BRD4BD2 dimerization is induced,KEAP1-BRD4BD2,~ 10 μM
"COc1cc([C@@H](CC(=O)O)c2ccc(C)c(CN3C[C@@H](C)Oc4cc(CCCCCCNC(=O)COc5cccc6c5C(=O)N(C5CCC(=O)NC5=O)C6=O)ccc4S3(=O)=O)c2)cc2nnn(C)c12 (stereo partly drawn) [NJH-04–086, (3S)-3-(3-(((4R)-7-(6-(2-((2-(2,6-dioxopiperidin-3-yl)-1,3-dioxoisoindolin-4-yl)oxy)acetamido)hexyl)-4-methyl-1,1-dioxido-3,4-dihydro-2H-benzo[b][1,4,5]oxathiazepin-2-yl)methyl)-4-methylphenyl)-3-(7-methoxy-1-methyl-1H-benzo[d][1,2,3]triazol-5-yl)propanoic acid]",effect on CRBN,CRBN,spared CRBN
same,selectivity of degradation across the proteome,OVCAR8 cells,clear degradation of KEAP1 and a few zinc finger proteins
same,KEAP1 degradation in CRBN knockout cells,KEAP1 [2],not CRBN^−/− MM.1S cells
same,KEAP1 degradation,KEAP1 [2],rapid degradation of KEAP1
same,KEAP1 degradation in wildtype cells,KEAP1 [2],observed KEAP1 degradation
"COc1cc([C@@H](CC(=O)O)c2ccc(C)c(CN3C[C@@H](C)Oc4cc(CCCCCCNC(=O)COc5cc6c7c(cccc7c5)C(=O)N(C5CCC(=O)NC5=O)C6=O)ccc4S3(=O)=O)c2)cc2nnn(C)c12 (stereo partly drawn) [NJH-04–087, (3S)-3-(3-(((4R)-7-(6-(2-((2-(2,6-dioxopiperidin-3-yl)-1,3-dioxo-2,3-dihydro-1H-benzo[de]isoquinolin-5-yl)oxy)acetamido)hexyl)-4-methyl-1,1-dioxido-3,4-dihydro-2H-benzo[b][1,4,5]oxathiazepin-2-yl)methyl)-4-methylphenyl)-3-(7-methoxy-1-methyl-1H-benzo[d][1,2,3]triazol-5-yl)propanoic acid]",effect on CRBN,CRBN,spared CRBN
same,selectivity of degradation across the proteome,OVCAR8 cells,selective for inducing degradation of KEAP1 across the proteome and does not degrade any zinc finger proteins
same,KEAP1 degradation in CRBN knockout cells,KEAP1 [2],not CRBN^−/− MM.1S cells
same,KEAP1 degradation,KEAP1 [2],rapid degradation of KEAP1
same,KEAP1 degradation in wildtype cells,KEAP1 [2],observed KEAP1 degradation
"COc1cc([C@@H](CC(=O)O)c2ccc(C)c(CN3C[C@@H](C)Oc4cc(CCCCCCNC(=O)COc5cc6c7c(cccc7c5)C(=O)N(C5CCC(=O)N(C)C5=O)C6=O)ccc4S3(=O)=O)c2)cc2nnn(C)c12 (stereo partly drawn) [NJH-04–202, (3S)-3-(7-methoxy-1-methyl-1H-benzo[d][1,2,3]triazol-5-yl)-3-(4-methyl-3-(((4R)-4-methyl-7-(6-(2-((2-(1-methyl-2,6-dioxopiperidin-3-yl)-1,3-dioxo-2,3-dihydro-1H-benzo[de]isoquinolin-5-yl)oxy)acetamido)hexyl)-1,1-dioxido-3,4-dihydro-2H-benzo[b][1,4,5]oxathiazepin-2-yl)methyl)phenyl)propanoic acid]","KEAP1 degradation, negative control","KEAP1 [2]; WT MM.1S cells, 4 h",did not induce KEAP1 degradation
"COc1cc([C@@H](CC(=O)O)c2ccc(C)c(CN3C[C@@H](C)Oc4cc(CCCCNC(=O)C[C@@H]5N=C(c6ccc(Cl)cc6)c6c(sc(C)c6C)-n6c(C)nnc65)ccc4S3(=O)=O)c2)cc2nnn(C)c12 [NJH-05–138, (S)-3-(3-(((R)-7-(4-(2-((S)-4-(4-chlorophenyl)-2,3,9-trimethyl-6H-thieno[3,2-f][1,2,4]triazolo[4,3-a][1,4]diazepin-6-yl)acetamido)butyl)-4-methyl-1,1-dioxido-3,4-dihydro-2H-benzo[b][1,4,5]oxathiazepin-2-yl)methyl)-4-methylphenyl)-3-(7-methoxy-1-methyl-1H-benzo[d][1,2,3]triazol-5-yl)propanoic acid]","cellular degradation of BRD4, linker library",BRD4; MM.1S cells,showed cellular degradation of BRD4 to a similar level to DGY-06–177-pk2
"COc1cc([C@@H](CC(=O)O)c2ccc(C)c(CN3C[C@@H](C)Oc4cc(CCCOCCNC(=O)C[C@@H]5N=C(c6ccc(Cl)cc6)c6c(sc(C)c6C)-n6c(C)nnc65)ccc4S3(=O)=O)c2)cc2nnn(C)c12 [NJH-05–141, (S)-3-(3-(((R)-7-(3-(2-(2-((S)-4-(4-chlorophenyl)-2,3,9-trimethyl-6H-thieno[3,2-f][1,2,4]triazolo[4,3-a][1,4]diazepin-6-yl)acetamido)ethoxy)propyl)-4-methyl-1,1-dioxido-3,4-dihydro-2H-benzo[b][1,4,5]oxathiazepin-2-yl)methyl)-4-methylphenyl)-3-(7-methoxy-1-methyl-1H-benzo[d][1,2,3]triazol-5-yl)propanoic acid]","cellular degradation of BRD4, linker library",BRD4; MM.1S cells,showed cellular degradation of BRD4 to a similar level to DGY-06–177-pk2
"CCOC(=O)C[C@@H](c1ccc(C)c(CN2C[C@@H](C)Oc3cc(CCCCCCNC(=O)C[C@@H]4N=C(c5ccc(Cl)cc5)c5c(sc(C)c5C)-n5c(C)nnc54)ccc3S2(=O)=O)c1)c1cc(OC)c2c(c1)nnn2C [NJH-05–146, Ethyl (S)-3-(3-(((R)-7-(6-(2-((S)-4-(4-chlorophenyl)-2,3,9-trimethyl-6H-thieno[3,2-f][1,2,4]triazolo[4,3-a][1,4]diazepin-6-yl)acetamido)hexyl)-4-methyl-1,1-dioxido-3,4-dihydro-2H-benzo[b][1,4,5]oxathiazepin-2-yl)methyl)-4-methylphenyl)-3-(7-methoxy-1-methyl-1H-benzo[d][1,2,3]triazol-5-yl)propanoate]",IC50,MM.1S cells,> 10 µM
same,KEAP1 binding / engagement in TR-FRET Nrf2 peptide displacement assay,KEAP1 [1],did not bind KEAP1
same,activity at prolonged timepoints,BRD4,inactive even at prolonged timepoints
same,"BRD4 degradation, negative control","BRD4; MM.1S cells, 16-hour treatment at 0.1, 1, and 10 μM",did not result in degradation of BRD4
